Assay results from ChEMBL document CHEMBL4689842, “EUbOPEN Chemogenomics Library wave 1” (2021).

System: Fibroblast
Assay: Multiplex assay against human fibroblast
Type: toxicity, cell-based
In short: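 At seeding, live cells were stained with Hoechst33342, BioTracker Green Microtubule Cytoskeleton Dye, MitoTracker Red and Annexin V Alexa Fluor 680. After compound addition they were imaged on a CQ1 microscope at 37°C and 5% CO2, and CellPathfinder machine-learning gating sorted them into Hoechst high-intensity objects or normal cells, with normal cells further split into healthy, pyknosed or fragmented nuclei and pyknosed cells into mitotic or apoptotic. Tubulin, mitochondrial-mass and membrane-permeability phenotypes are given as per cents of cells with healthy nuclei.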

[1] = 12 h, 1 µM, compound concentration 1 uM, replicate 1
[2] = 12 h, 1 µM, compound concentration 1 uM, replicate 2
[3] = 12 h, 10 µM, compound concentration 10 uM, replicate 1
[4] = 12 h, 10 µM, compound concentration 10 uM, replicate 2
[5] = 24 h, 1 µM, compound concentration 1 uM, replicate 1
[6] = 24 h, 1 µM, compound concentration 1 uM, replicate 2
[7] = 24 h, 10 µM, compound concentration 10 uM, replicate 1
[8] = 24 h, 10 µM, compound concentration 10 uM, replicate 2
[9] = 48 h, 1 µM, compound concentration 1 uM, replicate 1
[10] = 48 h, 1 µM, compound concentration 1 uM, replicate 2
[11] = 48 h, 10 µM, compound concentration 10 uM, replicate 1
[12] = 48 h, 10 µM, compound concentration 10 uM, replicate 2

COC(=O)C1=C(C)NC(C)=C(C(=O)OCCCN2CCC(c3ccccc3)(c3ccccc3)CC2)[C@H]1c1cccc([N+](=O)[O-])c1 [NIGULDIPINE]
Population Apoptotic (%) [1]: 65% | Population Fragmented Nuclei (%) [1]: 17% | Population Healthy Nuclei (%) [1]: 45% | Population Hoechst High Intensity Objects (%) [1]: 12% | Population Membrane Permeable-Phenotype (%) [1]: 2% | Population Mitochondria Different-Phenotype (%) [1]: 85% | Population Mitotic Cells (%) [1]: 34% | Population Normal (%) [1]: 87% | Population Pyknosed Nuclei (%) [1]: 36% | Population Tubulin-Different-Phenotype (%) [1]: 100% | Total Cell Count [1]: 99 | Population Apoptotic (%) [2]: 91% | Population Fragmented Nuclei (%) [2]: 6% | Population Healthy Nuclei (%) [2]: 78% | Population Hoechst High Intensity Objects (%) [2]: 9% | Population Membrane Permeable-Phenotype (%) [2]: 66% | Population Mitochondria Different-Phenotype (%) [2]: 100% | Population Mitotic Cells (%) [2]: 8% | Population Normal (%) [2]: 90% | Population Pyknosed Nuclei (%) [2]: 15% | Total Cell Count [2]: 945 | Population Apoptotic (%) [3]: 65% | Population Fragmented Nuclei (%) [3]: 19% | Population Healthy Nuclei (%) [3]: 10% | Population Hoechst High Intensity Objects (%) [3]: 16% | Population Membrane Permeable-Phenotype (%) [3]: 63% | Population Mitochondria Different-Phenotype (%) [3]: 18% | Population Mitotic Cells (%) [3]: 34% | Population Normal (%) [3]: 83% | Population Pyknosed Nuclei (%) [3]: 69% | Population Tubulin-Different-Phenotype (%) [3]: 72% | Total Cell Count [3]: 124 | Population Apoptotic (%) [4]: 76% | Population Fragmented Nuclei (%) [4]: 67% | Population Healthy Nuclei (%) [4]: 3% | Population Hoechst High Intensity Objects (%) [4]: 12% | Population Membrane Permeable-Phenotype (%) [4]: 100% | Population Mitochondria Different-Phenotype (%) [4]: 50% | Population Mitotic Cells (%) [4]: 23% | Population Normal (%) [4]: 87% | Population Pyknosed Nuclei (%) [4]: 29% | Population Tubulin-Different-Phenotype (%) [4]: 100% | Total Cell Count [4]: 87 | Population Apoptotic (%) [5]: 76% | Population Fragmented Nuclei (%) [5]: 25% | Population Healthy Nuclei (%) [5]: 53% | Population Hoechst High Intensity Objects (%) [5]: 13% | Population Membrane Permeable-Phenotype (%) [5]: 7% | Population Mitochondria Different-Phenotype (%) [5]: 85% | Population Mitotic Cells (%) [5]: 23% | Population Normal (%) [5]: 86% | Population Pyknosed Nuclei (%) [5]: 20% | Population Tubulin-Different-Phenotype (%) [5]: 90% | Total Cell Count [5]: 117 | Population Apoptotic (%) [6]: 77% | Population Fragmented Nuclei (%) [6]: 7% | Population Healthy Nuclei (%) [6]: 65% | Population Hoechst High Intensity Objects (%) [6]: 5% | Population Membrane Permeable-Phenotype (%) [6]: 96% | Population Mitochondria Different-Phenotype (%) [6]: 100% | Population Mitotic Cells (%) [6]: 22% | Population Normal (%) [6]: 94% | Population Pyknosed Nuclei (%) [6]: 27% | Population Tubulin-Different-Phenotype (%) [6]: 100% | Total Cell Count [6]: 948 | Population Apoptotic (%) [7]: 79% | Population Fragmented Nuclei (%) [7]: 29% | Population Healthy Nuclei (%) [7]: 10% | Population Hoechst High Intensity Objects (%) [7]: 22% | Population Membrane Permeable-Phenotype (%) [7]: 27% | Population Mitochondria Different-Phenotype (%) [7]: 27% | Population Mitotic Cells (%) [7]: 20% | Population Normal (%) [7]: 77% | Population Pyknosed Nuclei (%) [7]: 59% | Population Tubulin-Different-Phenotype (%) [7]: 54% | Total Cell Count [7]: 135 | Population Apoptotic (%) [8]: 100% | Population Fragmented Nuclei (%) [8]: 40% | Population Healthy Nuclei (%) [8]: 25% | Population Hoechst High Intensity Objects (%) [8]: 11% | Population Membrane Permeable-Phenotype (%) [8]: 100% | Population Mitochondria Different-Phenotype (%) [8]: 100% | Population Mitotic Cells (%) [8]: 0% | Population Normal (%) [8]: 88% | Population Pyknosed Nuclei (%) [8]: 33% | Population Tubulin-Different-Phenotype (%) [8]: 100% | Total Cell Count [8]: 85 | Population Apoptotic (%) [9]: 80% | Population Fragmented Nuclei (%) [9]: 47% | Population Healthy Nuclei (%) [9]: 44% | Population Hoechst High Intensity Objects (%) [9]: 11% | Population Membrane Permeable-Phenotype (%) [9]: 1% | Population Mitochondria Different-Phenotype (%) [9]: 70% | Population Mitotic Cells (%) [9]: 20% | Population Normal (%) [9]: 88% | Population Pyknosed Nuclei (%) [9]: 7% | Population Tubulin-Different-Phenotype (%) [9]: 80% | Total Cell Count [9]: 143 | Population Apoptotic (%) [10]: 0% | Population Fragmented Nuclei (%) [10]: 61% | Population Healthy Nuclei (%) [10]: 38% | Population Hoechst High Intensity Objects (%) [10]: 21% | Population Membrane Permeable-Phenotype (%) [10]: 0% | Population Mitochondria Different-Phenotype (%) [10]: 71% | Population Mitotic Cells (%) [10]: 0% | Population Normal (%) [10]: 78% | Population Pyknosed Nuclei (%) [10]: 0% | Population Tubulin-Different-Phenotype (%) [10]: 86% | Total Cell Count [10]: 126 | Population Apoptotic (%) [11]: 82% | Population Fragmented Nuclei (%) [11]: 48% | Population Healthy Nuclei (%) [11]: 22% | Population Hoechst High Intensity Objects (%) [11]: 28% | Population Membrane Permeable-Phenotype (%) [11]: 31% | Population Mitochondria Different-Phenotype (%) [11]: 22% | Population Mitotic Cells (%) [11]: 17% | Population Normal (%) [11]: 71% | Population Pyknosed Nuclei (%) [11]: 29% | Population Tubulin-Different-Phenotype (%) [11]: 27% | Total Cell Count [11]: 138 | Population Apoptotic (%) [12]: 90% | Population Fragmented Nuclei (%) [12]: 68% | Population Healthy Nuclei (%) [12]: 17% | Population Hoechst High Intensity Objects (%) [12]: 31% | Population Membrane Permeable-Phenotype (%) [12]: 57% | Population Mitochondria Different-Phenotype (%) [12]: 64% | Population Mitotic Cells (%) [12]: 9% | Population Normal (%) [12]: 68% | Population Pyknosed Nuclei (%) [12]: 13% | Population Tubulin-Different-Phenotype (%) [12]: 21% | Total Cell Count [12]: 115
